Test results published in ChEMBL document CHEMBL3853270, “Influence of Birch Bark Triterpenes on Keratinocytes and Fibroblasts from Diabetic and Nondiabetic Donors” (2016).
The source made the active and inactive calls. The calls are words filed in the database; no cut-off is given here.

Columns and labels:
Assay type in all cases: functional
Fibroblast [1] = assay: Effect on growth factor related gene expression in diabetic adult human primary fibroblasts assessed as VEGFA mRNA levels at 9.81 uM after 6 hrs by qPCR analysis
Outline: (§1)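 Primary human dermal fibroblasts (young or adult nondiabetic, adult diabetic donor) were treated for 6 h against a 0.1% DMSO solvent control. RNA from 320 000 cells per sample was measured by Fluidigm Biomark high-throughput qPCR. Values are fold change relative to solvent control, from four independent experiments, with SD. One-way ANOVA with Bonferroni post-test was applied.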

Fibroblast [2] = assay: Effect on growth factor related gene expression in diabetic adult human primary fibroblasts assessed as VEGFA mRNA levels at 1.96 uM after 6 hrs by qPCR analysis; outline: as §1
Fibroblast [3] = assay: Effect on pro-inflammatory related gene expression in non-diabetic young human primary fibroblasts assessed as IL1B mRNA levels at 9.81 uM after 6 hrs by qPCR analysis
Keratinocyte [4] = assay: Effect on antioxidant related gene expression in non-diabetic adult human primary keratinocytes assessed as SOD2 mRNA levels at 9.81 uM after 6 hrs by qPCR analysis
Keratinocyte [5] = assay: Effect on cellular connection related gene expression in non-diabetic adult human primary keratinocytes assessed as CLDN4 mRNA levels at 1.96 uM after 6 hrs by qPCR analysis
Keratinocyte [6] = assay: Effect on cellular connection related gene expression in non-diabetic adult human primary keratinocytes assessed as CLDN4 mRNA levels at 9.81 uM after 6 hrs by qPCR analysis
Fibroblast [7] = assay: Effect on antiinflammatory related gene expression in non-diabetic young human primary fibroblasts assessed as NFKBIA mRNA levels at 1.96 uM after 6 hrs by qPCR analysis
Outline: (§2)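 Primary dermal fibroblasts from one nondiabetic young, one nondiabetic adult and one diabetic adult donor; 320 000 cells per sample, 6 h at 1.96 or 9.81 μM. RNA measured on a high-throughput qPCR chip. Fold change versus 0.1% DMSO control, four independent experiments, SD, one-way ANOVA with Bonferroni post-test.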

Keratinocyte [8] = assay: Effect on ECM related gene expression in non-diabetic adult human primary keratinocytes assessed as FBN1 mRNA levels at 1.96 uM after 6 hrs by qPCR analysis
Outline: (§3)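 Primary keratinocytes from nondiabetic young and adult and diabetic adult donors; 400 000 cells per sample, 6 h exposure at 1.96 or 9.81 μM. RNA extracted and read on a high-throughput qPCR chip. Results are fold change versus 0.1% DMSO solvent control from 5−7 independent experiments over two donors per group, SD, one-way ANOVA with Bonferroni post-test.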

Keratinocyte [9] = assay: Effect on antiinflammatory related gene expression in non-diabetic young human primary keratinocytes assessed as NFKBIA mRNA levels at 9.81 uM after 6 hrs by qPCR analysis
Keratinocyte [10] = assay: Effect on chemokines related gene expression in non-diabetic young human primary keratinocytes assessed as CXCL10 mRNA levels at 1.96 uM after 6 hrs by qPCR analysis
Outline: (§4)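 Primary human keratinocytes (nondiabetic young or adult, diabetic adult donors) were exposed to compound for 6 h, with 0.1% DMSO as solvent control. Total RNA came from 400 000 cells per sample and was assayed on a Fluidigm Biomark high-throughput qPCR chip. Results are fold change vs solvent control, from 2−4 independent experiments on two donors per group, with SD. Groups were compared by one-way ANOVA with Bonferroni post-test.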

Fibroblast [11] = assay: Effect on antiinflammatory related gene expression in non-diabetic adult human primary fibroblasts assessed as NFKBIA mRNA levels at 1.96 uM after 6 hrs by qPCR analysis; outline: as §2
Fibroblast [12] = assay: Effect on pro-inflammatory related gene expression in non-diabetic young human primary fibroblasts assessed as PTGS2 mRNA levels at 1.96 uM after 6 hrs by qPCR analysis
Keratinocyte [13] = assay: Effect on transcription factor related gene expression in non-diabetic adult human primary keratinocytes assessed as JUN mRNA levels at 1.96 uM after 6 hrs by qPCR analysis
Fibroblast [14] = assay: Effect on pro-inflammatory related gene expression in diabetic adult human primary fibroblasts assessed as PTGS2 mRNA levels at 9.81 uM after 6 hrs by qPCR analysis
Fibroblast [15] = assay: Effect on antioxidant related gene expression in diabetic adult human primary fibroblasts assessed as SOD2 mRNA levels at 9.81 uM after 6 hrs by qPCR analysis
Keratinocyte [16] = assay: Effect on AQP3 mRNA expression levels in non-diabetic young human primary keratinocytes at 9.81 uM after 6 hrs by qPCR analysis; outline: as §3
[17] = Effect on wound healing activity in diabetic adult human primary fibroblasts assessed as upregulation of soluble TNFR1 protein levels at 1.96 uM after 24 hrs by bead-based suspension array analysis; conditions: Fibroblast
Fibroblast [18] = assay: Effect on growth factor related gene expression in non-diabetic young human primary fibroblasts assessed as GDF15 mRNA levels at 1.96 uM after 6 hrs by qPCR analysis; outline: as §1
Keratinocyte [19] = assay: Effect on growth factor related gene expression in non-diabetic young human primary keratinocytes assessed as PDGFB mRNA levels at 9.81 uM after 6 hrs by qPCR analysis; outline: as §4
Fibroblast [20] = assay: Effect on transcription factor related gene expression in non-diabetic young human primary fibroblasts assessed as JUN mRNA levels at 9.81 uM after 6 hrs by qPCR analysis
Keratinocyte [21] = assay: Effect on antioxidant related gene expression in non-diabetic adult human primary keratinocytes assessed as SOD2 mRNA levels at 1.96 uM after 6 hrs by qPCR analysis
Keratinocyte [22] = assay: Effect on AQP3 mRNA expression levels in non-diabetic adult human primary keratinocytes at 9.81 uM after 6 hrs by qPCR analysis; outline: as §3
[23] = Upregulation of wound healing activity related GM-CSF protein levels in non-diabetic adult human primary keratinocytes at 1.96 uM after 24 hrs by bead-based suspension array analysis; conditions: Keratinocyte
Keratinocyte [24] = assay: Effect on cellular connection related gene expression in non-diabetic adult human primary keratinocytes assessed as GJB2 mRNA levels at 1.96 uM after 6 hrs by qPCR analysis
Fibroblast [25] = assay: Effect on antiinflammatory related gene expression in non-diabetic adult human primary fibroblasts assessed as NFKBIA mRNA levels at 9.81 uM after 6 hrs by qPCR analysis; outline: as §2
Fibroblast [26] = assay: Effect on transcription factor related gene expression in non-diabetic young human primary fibroblasts assessed as JUN mRNA levels at 1.96 uM after 6 hrs by qPCR analysis
Keratinocyte [27] = assay: Effect on pro-inflammatory related gene expression in non-diabetic young human primary keratinocytes assessed as TNF mRNA levels at 1.96 uM after 6 hrs by qPCR analysis
Keratinocyte [28] = assay: Effect on growth factor related gene expression in non-diabetic young human primary keratinocytes assessed as GDF15 mRNA levels at 9.81 uM after 6 hrs by qPCR analysis; outline: as §4
Keratinocyte [29] = assay: Effect on cellular connection related gene expression in non-diabetic young human primary keratinocytes assessed as GJB2 mRNA levels at 1.96 uM after 6 hrs by qPCR analysis
Fibroblast [30] = assay: Effect on chemokines related gene expression in non-diabetic young human primary fibroblasts assessed as WDR26 mRNA levels at 9.81 uM after 6 hrs by qPCR analysis; outline: as §1
Keratinocyte [31] = assay: Effect on ECM related gene expression in non-diabetic adult human primary keratinocytes assessed as FBN1 mRNA levels at 9.81 uM after 6 hrs by qPCR analysis; outline: as §3

C=C(C)[C@@H]1CC[C@]2(CO)CC[C@]3(C)[C@H](CC[C@@H]4[C@@]5(C)CC[C@H](O)C(C)(C)[C@@H]5CC[C@]43C)[C@@H]12 [BETULIN]
fold change (FC) (Fibroblast [1]): 2 | fold change (FC) (Fibroblast [2]): 2.4 | fold change (FC) (Fibroblast [3]): 5.7 | fold change (FC) (Keratinocyte [4]): 1.6 | fold change (FC) (Keratinocyte [5]): 1 | fold change (FC) (Keratinocyte [6]): 1.5 | fold change (FC) (Fibroblast [7]): 2.9 | fold change (FC) (Keratinocyte [8]): 0.9 | fold change (FC) (Keratinocyte [9]): 1.6 | fold change (FC) (Keratinocyte [10]): 1.9 | fold change (FC) (Fibroblast [11]): 7.5 | fold change (FC) (Fibroblast [12]): 10.9 | fold change (FC) (Keratinocyte [13]): 1.3 | fold change (FC) (Fibroblast [14]): 2.9 | fold change (FC) (Fibroblast [15]): 1.1 | fold change (FC) (Keratinocyte [16]): 1.1 | Activity [17]: Active | fold change (FC) (Fibroblast [18]): 3.7 | fold change (FC) (Keratinocyte [19]): 1.1 | fold change (FC) (Fibroblast [20]): 1.6 | fold change (FC) (Keratinocyte [21]): 1.3 | fold change (FC) (Keratinocyte [22]): 0.8 | Activity [23]: Active | fold change (FC) (Keratinocyte [24]): 0.7 | fold change (FC) (Fibroblast [25]): 11 | fold change (FC) (Fibroblast [26]): 1 | fold change (FC) (Keratinocyte [27]): 4.5 | fold change (FC) (Keratinocyte [28]): 1.1 | fold change (FC) (Keratinocyte [29]): 0.8 | fold change (FC) (Fibroblast [30]): 1.4 | fold change (FC) (Keratinocyte [31]): 0.7
